Experimental data as given in the RNAGym collection of RNA variant scans (doi:10.1038/nmeth.2970).

B1: NELF-E aptamer (parent)
chain: CCCAACGACUGCCGAGCGAGAUUACGCUUGAGCGCCCCACUGAGGAUGCCCACGGGCGAUUGGGGCACGG

Variants of: B1
Experiment: HiTS-RAP
Conditions: with NELF-E (Drosophila)
Outline: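 Aptamer DNA templates bearing a T7 promoter and a ter site were sequenced on an Illumina GAIIx flowcell. T7 RNA polymerase then transcribed them in situ, and GST-Tus halted transcription over 30 minutes at 37°C. After a 30-minute room-temperature equilibration with NELF-E-mOrange at 0.064 to 1000 nM in HEPES binding buffer, clusters were imaged, using only the first binding curve. Intensities normalised to sequencing intensity were averaged per sequence and fitted with weighted Hill fits to give Kd, retaining only fits whose variance stayed under 1,000,000.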
A8U C36U showed a Kd of 8.33 nM. With G7U G14A the Kd was 6.59 nM. G7U G14U showed a Kd of 6.73 nM. For A8G G16U, the Kd was 6.76 nM. A8G G16A gave a Kd of 5.75 nM. With G7A C12G the Kd was 6.93 nM. In the case of A8G A46G, the Kd is reported as 17.8 nM. For A8C U29G, the Kd was 8.24 nM. In the case of A8G G32A, the Kd is reported as 5.07 nM. A8U G42A gave a Kd of 71.2 nM. G7U C38U gave a Kd of 8.98 nM. With G7U A31U the Kd was 5.33 nM. Variant G7U A31G has a Kd of 7.34 nM. With G7U G20A the Kd was 7.33 nM. G7U G20U gave a Kd of 7.06 nM. In the case of G7U A39U, the Kd is reported as 26.9 nM. For G7U A39G, the Kd was 11.4 nM. A8G C33U was tested, and the Kd was 5.16 nM. G7U A67U gave a Kd of 9.65 nM. Work on G7U A67G yielded a Kd of 7.45 nM. G7U G44U showed a Kd of 16.7 nM. Work on A8U G30A yielded a Kd of 5.46 nM. Work on G7U G16U yielded a Kd of 7.06 nM. G7U G16A was tested, and the Kd was 6.97 nM. A8G G44A showed a Kd of 39.3 nM. G7U U41G was tested, and the Kd was 6.05 nM. Work on G7U U41A yielded a Kd of 64.3 nM. In the case of G7U U41C, the Kd is reported as 91.2 nM. A8U G65A was tested, and the Kd was 5.1 nM. For A8U G65U, the Kd was 8.03 nM. Work on G7C yielded a Kd of 6.43 nM. G7A showed a Kd of 5.61 nM. Work on G7U yielded a Kd of 5.55 nM. Work on G7U C35U yielded a Kd of 8.9 nM. With G7U C35A the Kd was 8.62 nM. A8U C37U gave a Kd of 13.2 nM. In the case of A8U C37A, the Kd is reported as 22.1 nM. In the case of A8U A24G, the Kd is reported as 6.05 nM. G7U G18U gave a Kd of 6.84 nM. In the case of G7U G18A, the Kd is reported as 5.43 nM. For G7U A24U, the Kd was 6.81 nM. In the case of G7U A24G, the Kd is reported as 6.71 nM. For A8U C9U, the Kd was 6.55 nM. A8U C9G was tested, and the Kd was 6.03 nM. A8G U61A gave a Kd of 29.3 nM. Work on A8G U61C yielded a Kd of 70.8 nM. With A8U A46G the Kd was 50 nM. In the case of A8U A46U, the Kd is reported as 43.1 nM. A8G A19G showed a Kd of 5.51 nM. For A8G A19U, the Kd was 5.53 nM. Variant A8U G62A has a Kd of 19.2 nM. In the case of A8U G62U, the Kd is reported as 10 nM. With G7A G16U the Kd was 5.55 nM. Work on G7U G65A yielded a Kd of 4.96 nM. With G7U G65U the Kd was 7.38 nM. G7U U60C gave a Kd of 10.9 nM. G7U A52U was tested, and the Kd was 19.3 nM. With G7U A52G the Kd was 4.13 nM. In the case of G7A A24G, the Kd is reported as 6.73 nM. For C6U A59G, the Kd was 69.1 nM. In the case of A8U A67U, the Kd is reported as 7.42 nM. A8U A67G gave a Kd of 5.61 nM. C6U G55A gave a Kd of 7.75 nM. For C6U A52U, the Kd was 23.1 nM. G7U G32A showed a Kd of 4.74 nM. Work on A8G G55U yielded a Kd of 7.12 nM. Variant A8G G55A has a Kd of 10 nM. For C6U C17G, the Kd was 6.11 nM. With C6U C17U the Kd was 6.39 nM. A8G U22C was tested, and the Kd was 5.08 nM. In the case of A8G U22G, the Kd is reported as 5.75 nM. In the case of A8G G42A, the Kd is reported as 44.1 nM. In the case of A8G C36U, the Kd is reported as 6.33 nM. For G7A A39G, the Kd was 12.1 nM. G7A G11U was tested, and the Kd was 7.32 nM. C6U G20U showed a Kd of 8.79 nM. G7U U10A gave a Kd of 7.85 nM. With G7U U10G the Kd was 5.68 nM. For G7U U10C, the Kd was 5.96 nM. Variant G7U A19U has a Kd of 6.31 nM. With G7U A19G the Kd was 6.23 nM. A8U G14A showed a Kd of 7.4 nM. Work on A8U G14U yielded a Kd of 6.76 nM. For C6U U41G, the Kd was 5.16 nM. With C6U U41A the Kd was 82.3 nM. In the case of C6U U41C, the Kd is reported as 81.8 nM. With A8G C66U the Kd was 5.01 nM. Work on G7U G34U yielded a Kd of 7.8 nM. Variant G7U G34A has a Kd of 7.85 nM. With A8G U23C the Kd was 4.62 nM. A8G U23G showed a Kd of 5.8 nM. In the case of G7U G54U, the Kd is reported as 5.44 nM. With G7U G54A the Kd was 15.7 nM. A8U G34A was tested, and the Kd was 6.21 nM. A8G G20A gave a Kd of 5.52 nM. Work on A8G G20U yielded a Kd of 6.35 nM. Work on A8G C49U yielded a Kd of 16.8 nM. With C6U C9G the Kd was 6.57 nM. Work on C6U C9U yielded a Kd of 5.38 nM. In the case of A8G G56U, the Kd is reported as 6.49 nM. A8G G56A was tested, and the Kd was 10 nM. A8U C51U was tested, and the Kd was 10.8 nM. In the case of A8G C53U, the Kd is reported as 4.94 nM. For A8G U28C, the Kd was 7.19 nM. With A8G U28A the Kd was 4.13 nM. With A8G U28G the Kd was 6.24 nM. Variant A8U G55A has a Kd of 8.25 nM. Variant A8U G55U has a Kd of 7.57 nM. Variant A8G G65A has a Kd of 5.32 nM. In the case of A8G G65U, the Kd is reported as 8.03 nM. With A8G G63U the Kd was 11 nM. Work on A8G G63A yielded a Kd of 16.1 nM. In the case of A8U C13A, the Kd is reported as 7.3 nM. Work on A8U C13G yielded a Kd of 6.33 nM. Work on A8U C13U yielded a Kd of 4.96 nM. Work on G7U G11A yielded a Kd of 6.15 nM. For G7U G11U, the Kd was 6.5 nM. With C6U C25G the Kd was 7.85 nM. Variant A8U C57U has a Kd of 5.42 nM. A8U A31U showed a Kd of 7.11 nM. A8U A31G showed a Kd of 8.05 nM. C6U G34A showed a Kd of 6.54 nM. In the case of G7U G64A, the Kd is reported as 8.36 nM. Work on G7U G64U yielded a Kd of 7.33 nM. G7A U10G was tested, and the Kd was 5.66 nM. A8G A52G gave a Kd of 4.33 nM. In the case of A8G A52U, the Kd is reported as 15.5 nM. In the case of A8U G56A, the Kd is reported as 16.7 nM. A8U G56U was tested, and the Kd was 6.41 nM. In the case of G7U A8U, the Kd is reported as 6.38 nM. Variant G7U A8G has a Kd of 5.66 nM. In the case of G7U A8C, the Kd is reported as 7.45 nM. For A8U C66U, the Kd was 5.31 nM. G7U C17G was tested, and the Kd was 6.28 nM. In the case of G7U C17U, the Kd is reported as 6.16 nM. G7U G48A gave a Kd of 12 nM. Work on A8G A67G yielded a Kd of 6.62 nM. With A8G A67U the Kd was 6.63 nM. For G7U C66U, the Kd was 6.12 nM. Work on G7U U29G yielded a Kd of 6.33 nM. Work on G7U U29A yielded a Kd of 5.71 nM. Variant G7U U29C has a Kd of 6.86 nM. Work on A8U G64U yielded a Kd of 9.52 nM. A8U G64C showed a Kd of 7.62 nM. A8U G64A gave a Kd of 8.34 nM. For A8G C51U, the Kd was 6.89 nM. For A8G A24U, the Kd was 5.52 nM. A8G A24G showed a Kd of 6.27 nM. For C6U U22G, the Kd was 5.57 nM. Work on A8G G18U yielded a Kd of 7.18 nM. Work on A8G G18A yielded a Kd of 6.78 nM. In the case of G7U C27G, the Kd is reported as 5.97 nM. Work on G7U C27U yielded a Kd of 5.11 nM. With A8U G44U the Kd was 25.7 nM. A8U A43U showed a Kd of 104 nM. With A8U A43G the Kd was 25.7 nM. A8U A39U was tested, and the Kd was 28.6 nM. C6U G56U gave a Kd of 6.57 nM. A8G G30A gave a Kd of 4.89 nM. A8G G30U showed a Kd of 4.7 nM. In the case of A8G U47G, the Kd is reported as 7.16 nM. For A8G U47A, the Kd was 10.9 nM. A8G G54A gave a Kd of 14.6 nM. G7U C25U showed a Kd of 5.7 nM. G7U C25G gave a Kd of 5.61 nM. G7U U28G showed a Kd of 8.81 nM. In the case of G7U U28C, the Kd is reported as 9.32 nM.
